According to ChEMBL document CHEMBL3124806, “Imidazopyridine-fused [1,3]-diazepinones: synthesis and antiproliferative activity” (Eur J Med Chem, 2014):
Activity calls are given as the source filed them. No cut-off for these calls is given here.

What was measured:
MDA-MB-435 [1] = test: Cytotoxicity against human MDA-MB-435 cells assessed as reduction in cell growth at 1 to 10 uM after 48 hrs by MTT assay relative to untreated control; assay type: functional; parameters: scale not given: the % may be the effect or the level left
Summary of the method: (§1)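 Melanoma lines grown at 37 °C in humidified 5% CO2: MDA-MB-435 in DMEM/Ham's F12 1:1 with 10% FCS and antibiotics, SK-MEL-2 in RPMI-1640 with 10% FCS. Cells plated 24 h, then exposed 48 h to 100–0.01 µM (dilutions from fresh 100 µM stock in medium). MTT 0.5 mg/mL added for 4 h, crystals dissolved in EtOH/DMSO 1:1, absorbance read at 540 nm. Mean ± SD of three independent experiments.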

SK-MEL-2 = test: Cytotoxicity against human SK-MEL-2 cells assessed as reduction in cell growth at 1 to 10 uM after 48 hrs by MTT assay relative to untreated control; assay type: functional; parameters: scale not given: the % may be the effect or the level left; summary of the method: as §1
[2] = Cytotoxicity against human CAL-1 cells assessed as reduction in cell growth at 1 to 10 uM after 48 hrs by MTT assay relative to untreated control; assay type: functional; parameters: scale not given: the % may be the effect or the level left
Summary of the method: (§2)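 CAL1 melanoma cells grown in DMEM with 2 mM L-glutamine and 10% FCS at 37 °C, 5% CO2. Seeded at 10^4 cells/well, grown 24 h, then treated 48 h across 100–0.01 μM (compounds dissolved in medium). Read-out: 0.5 mg mL⁻¹ MTT for 4 h, crystals dissolved in EtOH/DMSO 1:1, absorbance at 540 nm.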

SF-268 = test: Cytotoxicity against human SF268 cells after 48 hrs by SRB assay; assay type: functional; settings: SF-268, 48 h
Summary of the method: (§3)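 NCI-60 five-dose screen: cells exposed continuously for 48 h across 100 to 0.01 µM. Growth or viability estimated by sulforhodamine B protein staining, read spectrophotometrically against untreated controls; IC50 taken from the dose-response.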

[3] = target: Cyclin-dependent kinase 2 (Homo sapiens) (UniProt P24941); test: Inhibition of human CDK2 at 10 uM
Summary of the method: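 Kinase selectivity panel of 19 protein tyrosine kinases and 30 serine/threonine kinases, run by a contract lab (CEREP). Each compound was tested at a single dose of 10 μM in duplicate.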

IGROV-1 = test: Cytotoxicity against human IGROV1 cells after 48 hrs by SRB assay; assay type: functional; settings: IGROV-1, 48 h
Summary of the method: (§4)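 NCI-60 five-dose testing, 100 to 0.01 µM, under a 48 h continuous-exposure protocol. Growth estimated by SRB protein assay, read spectrophotometrically against untreated controls; IC50 derived from the dose-response.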

M14 = test: Cytotoxicity against human M14 cells after 48 hrs by SRB assay; assay type: functional; settings: M14, 48 h; summary of the method: as §4
BT-549 = test: Cytotoxicity against human BT549 cells after 48 hrs by SRB assay; assay type: functional; settings: BT-549, 48 h; summary of the method: as §4
TK-10 = test: Cytotoxicity against human TK10 cells after 48 hrs by SRB assay; assay type: functional; settings: TK-10, 48 h
Summary of the method: (§5)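 NCI-60 five-dose mode on the full human tumour line panel. Concentrations ran from 100 to 0.01 µM with 48 h continuous exposure. Growth was estimated by SRB protein staining against untreated controls, and IC50 values were derived from the dose–response.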

SK-OV-3 = test: Cytotoxicity against human SKOV3 cells after 48 hrs by SRB assay; assay type: functional; settings: SK-OV-3, 48 h; summary of the method: as §5
NCI-H23 = test: Cytotoxicity against human NCI-H23 cells after 48 hrs by SRB assay; assay type: functional; settings: NCI-H23, 48 h; summary of the method: as §3
RPMI-8226 = test: Cytotoxicity against human RPMI8226 cells after 48 hrs by SRB assay; assay type: functional; settings: RPMI-8226, 48 h; summary of the method: as §3
COLO 205 = test: Cytotoxicity against human COLO205 cells after 48 hrs by SRB assay; assay type: functional; settings: COLO 205, 48 h; summary of the method: as §4
HCT-116 = test: Cytotoxicity against human HCT116 cells after 48 hrs by SRB assay; assay type: functional; settings: HCT-116, 48 h; summary of the method: as §4
SK-MEL-5 = test: Cytotoxicity against human SK-MEL-5 cells after 48 hrs by SRB assay; assay type: functional; settings: SK-MEL-5, 48 h; summary of the method: as §5
NCI-H226 = test: Cytotoxicity against human NCI-H226 cells after 48 hrs by SRB assay; assay type: functional; settings: NCI-H226, 48 h; summary of the method: as §3
SNB-19 = test: Cytotoxicity against human SNB19 cells after 48 hrs by SRB assay; assay type: functional; settings: SNB-19, 48 h; summary of the method: as §5
T47D = test: Cytotoxicity against human T47D cells after 48 hrs by SRB assay; assay type: functional; summary of the method: as §5
HCT-15 = test: Cytotoxicity against human HCT15 cells after 48 hrs by SRB assay; assay type: functional; settings: HCT-15, 48 h; summary of the method: as §4
MDA-MB-435 [4] = test: Induction of apoptosis in human MDA-MB-435 cells assessed as alterations in stress action fibre aggregation at 5 uM after 20 hrs by Hoechst 33342 staining-based […] microscopy; assay type: functional, cell-based
Summary of the method: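 MDA-MB-435 cells were grown for 24 h, then treated with or without 5 μM compound for 20 h. Cells were fixed for 20 min and permeabilised with 0.2% Triton X-100 for 4 min at room temperature. Actin was stained with a mouse anti-actin antibody and an Alexa Fluor 568 anti-mouse antibody, each for 1 h at RT. Nuclei were counterstained with Hoechst 33342, and cells were imaged by confocal microscopy.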

UACC-62 = test: Cytotoxicity against human UACC62 cells after 48 hrs by SRB assay; assay type: functional; settings: UACC-62, 48 h; summary of the method: as §5
[5] = Cytotoxicity against human CAL-1 cells assessed as cell growth at 10 uM after 48 hrs by MTT assay relative to untreated control; assay type: functional; settings: CAL1, 48 h, read-out: Activity; summary of the method: as §2
[6] = Cytotoxicity against human Hs578T cells after 48 hrs by SRB assay; assay type: functional; settings: Hs-578T; summary of the method: as §4
DU-145 = test: Cytotoxicity against human DU145 cells after 48 hrs by SRB assay; assay type: functional; settings: DU-145, 48 h; summary of the method: as §4
SK-MEL-28 = test: Cytotoxicity against human SK-MEL-28 cells after 48 hrs by SRB assay; assay type: functional; settings: SK-MEL-28, 48 h; summary of the method: as §3
[7] = read-out: LC50 (the source's name)

C[C@@H]1NC(c2ccccc2)=Nc2nc3ccccn3c2C1=O
Activity (MDA-MB-435 [1]): 20%
Activity (SK-MEL-2): 20%
Activity [2]: 20%

C[C@@H]1NC(c2ccc(Br)cc2)=Nc2nc3ccccn3c2C1=O
GI50 (SF-268): 17.2 µM
TGI (SF-268): > 100 µM
CC50 (SF-268; [7]): > 100 µM
inhibition [3]: inactive
GI50 (IGROV-1): 51.9 µM
TGI (IGROV-1): > 100 µM
CC50 (IGROV-1; [7]): > 100 µM
GI50 (M14): 3.2 µM
TGI (M14): 48.2 µM
CC50 (M14; [7]): > 100 µM
GI50 (BT-549): 5.49 µM
TGI (BT-549): > 100 µM
CC50 (BT-549; [7]): > 100 µM
GI50 (TK-10): 21 µM
TGI (TK-10): > 100 µM
CC50 (TK-10; [7]): > 100 µM
GI50 (SK-OV-3): 4.41 µM
TGI (SK-OV-3): > 100 µM
CC50 (SK-OV-3; [7]): > 100 µM
GI50 (NCI-H23): 25.4 µM
TGI (NCI-H23): > 100 µM
CC50 (NCI-H23; [7]): > 100 µM
GI50 (RPMI-8226): 7.31 µM
TGI (RPMI-8226): > 100 µM
CC50 (RPMI-8226; [7]): > 100 µM
GI50 (COLO 205): 1.87 µM
TGI (COLO 205): 4.75 µM
CC50 (COLO 205; [7]): 95.8 µM
GI50 (HCT-116): 4.04 µM
TGI (HCT-116): > 100 µM
CC50 (HCT-116; [7]): > 100 µM
GI50 (SK-MEL-5): 2.24 µM
TGI (SK-MEL-5): 40.5 µM
CC50 (SK-MEL-5; [7]): > 100 µM
GI50 (NCI-H226): 14.7 µM
TGI (NCI-H226): > 100 µM
CC50 (NCI-H226; [7]): > 100 µM
GI50 (SNB-19): 7.45 µM
TGI (SNB-19): > 100 µM
CC50 (SNB-19; [7]): > 100 µM
GI50 (T47D): 46.2 µM
TGI (T47D): > 100 µM
CC50 (T47D; [7]): > 100 µM
GI50 (HCT-15): 3.64 µM
TGI (HCT-15): > 100 µM
CC50 (HCT-15; [7]): > 100 µM
Activity (MDA-MB-435 [4]): Active
GI50 (UACC-62): 4.35 µM
TGI (UACC-62): > 100 µM
CC50 (UACC-62; [7]): > 100 µM
growth at 10 µM [5]: 12%
GI50 [6]: 2.81 µM
TGI [6]: 52 µM
CC50 [6, 7]: > 100 µM
GI50 (DU-145): 23.2 µM
TGI (DU-145): > 100 µM
CC50 (DU-145; [7]): > 100 µM
GI50 (SK-MEL-28): 9.51 µM
TGI (SK-MEL-28): > 100 µM
CC50 (SK-MEL-28; [7]): > 100 µM
